In test [1] the test system is K562. The experiment in a line: Cytotoxicity against human doxorubicin-sensitive K562 cells after 72 hrs by MTT assay. It counts as functional, cell-based. The following applies: K562, 72 h. In outline:
(§1)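 MTT assay: cells seeded at 3000/well with doxorubicin (0.001–0.1 µM in K562; 0.1–10 µM in K562/DOX), alone or with modulator, for 72 h at 37 °C. Doxorubicin IC50 is the 50% drop in MTT conversion versus untreated cells, read from plots. RF is the IC50 without modulator divided by the IC50 with modulator. Values are mean ± SE of ≥3 runs, or mean of two runs, in quadruplicate cultures.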
In general terms: Tetrazolium dyes change colour on reduction, which living cells bring about.

The test system of test [2] is K562. Kind of test: Cytotoxicity against human doxorubicin-resistant K562 cells expressing Pgp after 72 hrs by MTT assay. It counts as functional, cell-based. The following applies: K562, 72 h. An outline of the steps:
as §1

Test [3] deals with K562. The experiment in a line: Reversal of P-glycoprotein-mediated multidrug resistance in human anthracycline-resistant K562 cells assessed as drug level causing 50% increase in nuclear concentration of pirarubicin by spectrofluorimetry. It counts as cell-based. In outline: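 K562/DOX cells were grown in RPMI 1640 with 10% FCS at 37 °C, 5% CO2, and kept resistant by a monthly 3-day exposure to 400 nM doxorubicin. Cultures were started at 5 × 10^5 cells/mL and used 24 h later. Pirarubicin uptake was followed as fluorescence decrease at 590 nm (ex 480 nm) in 2 mL buffer at 37 °C.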

Test [4] concerns K562. The experiment in a line: Potentiation of doxorubicin-induced growth inhibition in human doxorubicin-resistant K562 cells expressing Pgp at 3 uM after 72 hrs by MTT assay. The test is classed as functional, cell-based. An outline of the steps: as §1
Test [5] relates to K562. Kind of test: Potentiation of doxorubicin-induced growth inhibition in human doxorubicin-resistant K562 cells expressing Pgp at 1 uM after 72 hrs by MTT assay. The test is classed as functional, cell-based. In outline:
as §1

Test [6] relates to K562. The experiment in a line: Cytotoxicity against human doxorubicin-resistant K562 cells expressing Pgp assessed as cell viability by trypan blue exclusion assay. The test is classed as functional.

Activity calls are given as the source filed them. No cut-off for these calls is given here.

Usually IC50 stands for the concentration that gives 50% inhibition.

As for `COc1cccc2c1C(=O)c1c(O)c3c(c(O)c1C2=O)C[C@@](O)(C(=O)CO)C[C@@H]3O[C@H]1C[C@H](N)[C@H](O)[C@H](C)O1` [DOXORUBICIN], the IC50 with K562 [1] is 32 nM; in the test with K562 [2], 2840 nM.

Regarding `COc1cc(C(=O)OCCCN(C)CCCOC(=O)c2c3ccccc3cc3ccccc23)cc(OC)c1OC`, in the test on K562 [3], the Activity is 0.6 µM.

Consider `COc1ccc(CCN(C)CCCC(C#N)(c2ccc(OC)c(OC)c2)C(C)C)cc1OC` (configuration not stated), for which the result with K562 [4] and in the test on K562 [5] was Active. Further, the Activity in the test on K562 [6] was above 95%.

Regarding `COc1ccc(C(C#N)(CCCNCc2c3ccccc3cc3ccccc23)C(C)C)cc1OC` (configuration not stated), in the test on K562 [3], the Activity is 0.05 µM.

These data come from ChEMBL document CHEMBL1143381 (J Med Chem, 2009).
